# Key:
# HOP-62 = experiment: Antiproliferative activity against human HOP62 cells assessed as cell growth at 10 uM; assay type: functional; settings: read-out: Activity
# How it was run: (§1)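 NCI 60 cell line panel, single-dose screen (10^-5 M) run by the developmental therapeutics program protocol. Results are given as growth percent of treated cells relative to untreated control cells for each line.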
# SW-620 = experiment: Antiproliferative activity against human SW620 cells assessed as cell growth at 10 uM; assay type: functional; settings: read-out: Activity
# How it was run: (§2)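 NCI 60 cell line panel, single dose (10^-5 M), run per the Developmental Therapeutics Program protocol (one dose mean graph). Each result is the growth percentage of treated cells relative to untreated control cells.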
# MCF7 = experiment: Antiproliferative activity against human MCF7 cells assessed as cell growth at 10 uM; assay type: functional; settings: read-out: Activity; how it was run: as §1
# MDA-MB-435 = experiment: Antiproliferative activity against human MDA-MB-435 cells assessed as cell growth at 10 uM; assay type: functional; settings: read-out: Activity; how it was run: as §1
# SK-OV-3 = experiment: Antiproliferative activity against human SKOV3 cells assessed as cell growth at 10 uM; assay type: functional; settings: read-out: Activity; how it was run: as §1
# K562 = experiment: Antiproliferative activity against human K562 cells assessed as cell growth at 10 uM; assay type: functional; settings: read-out: Activity; how it was run: as §1
# [1] = Antiproliferative activity against human RPMI8266 cells assessed as cell growth at 10 uM; assay type: functional; settings: read-out: Activity; how it was run: as §1
# SR = experiment: Antiproliferative activity against human SR cells assessed as cell growth at 10 uM; assay type: functional; settings: read-out: Activity; how it was run: as §2
# 786-0 = experiment: Antiproliferative activity against human 786-0 cells assessed as cell growth at 10 uM; assay type: functional; settings: read-out: Activity; how it was run: as §1
# ACHN = experiment: Antiproliferative activity against human ACHN cells assessed as cell growth at 10 uM; assay type: functional; settings: read-out: Activity; how it was run: as §1
# CAKI-1 = experiment: Antiproliferative activity against human Caki1 cells assessed as cell growth at 10 uM; assay type: functional; settings: read-out: Activity; how it was run: as §1
# SK-MEL-5 = experiment: Antiproliferative activity against human SK-MEL-5 cells assessed as cell growth at 10 uM; assay type: functional; settings: read-out: Activity; how it was run: as §1
# HOP-92 = experiment: Antiproliferative activity against human HOP92 cells assessed as cell growth at 10 uM; assay type: functional; settings: read-out: Activity; how it was run: as §1
# NCI-H23 = experiment: Antiproliferative activity against human NCI-H23 cells assessed as cell growth at 10 uM; assay type: functional; settings: read-out: Activity; how it was run: as §1
# NCI-H322M = experiment: Antiproliferative activity against human NCI-H322M cells assessed as cell growth at 10 uM; assay type: functional; settings: read-out: Activity; how it was run: as §1
# NCI-H460 = experiment: Antiproliferative activity against human NCI-H460 cells assessed as cell growth at 10 uM; assay type: functional; settings: read-out: Activity; how it was run: as §1
# KM12 = experiment: Antiproliferative activity against human KM12 cells assessed as cell growth at 10 uM; assay type: functional; settings: read-out: Activity; how it was run: as §1
# [2] = biological target: Telomerase reverse transcriptase (Homo sapiens) (UniProt O14746); experiment: Inhibition of TERT in human H1299 cells assessed as residual transcriptional activity at 100 uM after 24 hrs by SEAP reporter gene assay; values are per cent of control
# Sequence of Telomerase reverse transcriptase (Homo sapiens) (O14746 whole entry): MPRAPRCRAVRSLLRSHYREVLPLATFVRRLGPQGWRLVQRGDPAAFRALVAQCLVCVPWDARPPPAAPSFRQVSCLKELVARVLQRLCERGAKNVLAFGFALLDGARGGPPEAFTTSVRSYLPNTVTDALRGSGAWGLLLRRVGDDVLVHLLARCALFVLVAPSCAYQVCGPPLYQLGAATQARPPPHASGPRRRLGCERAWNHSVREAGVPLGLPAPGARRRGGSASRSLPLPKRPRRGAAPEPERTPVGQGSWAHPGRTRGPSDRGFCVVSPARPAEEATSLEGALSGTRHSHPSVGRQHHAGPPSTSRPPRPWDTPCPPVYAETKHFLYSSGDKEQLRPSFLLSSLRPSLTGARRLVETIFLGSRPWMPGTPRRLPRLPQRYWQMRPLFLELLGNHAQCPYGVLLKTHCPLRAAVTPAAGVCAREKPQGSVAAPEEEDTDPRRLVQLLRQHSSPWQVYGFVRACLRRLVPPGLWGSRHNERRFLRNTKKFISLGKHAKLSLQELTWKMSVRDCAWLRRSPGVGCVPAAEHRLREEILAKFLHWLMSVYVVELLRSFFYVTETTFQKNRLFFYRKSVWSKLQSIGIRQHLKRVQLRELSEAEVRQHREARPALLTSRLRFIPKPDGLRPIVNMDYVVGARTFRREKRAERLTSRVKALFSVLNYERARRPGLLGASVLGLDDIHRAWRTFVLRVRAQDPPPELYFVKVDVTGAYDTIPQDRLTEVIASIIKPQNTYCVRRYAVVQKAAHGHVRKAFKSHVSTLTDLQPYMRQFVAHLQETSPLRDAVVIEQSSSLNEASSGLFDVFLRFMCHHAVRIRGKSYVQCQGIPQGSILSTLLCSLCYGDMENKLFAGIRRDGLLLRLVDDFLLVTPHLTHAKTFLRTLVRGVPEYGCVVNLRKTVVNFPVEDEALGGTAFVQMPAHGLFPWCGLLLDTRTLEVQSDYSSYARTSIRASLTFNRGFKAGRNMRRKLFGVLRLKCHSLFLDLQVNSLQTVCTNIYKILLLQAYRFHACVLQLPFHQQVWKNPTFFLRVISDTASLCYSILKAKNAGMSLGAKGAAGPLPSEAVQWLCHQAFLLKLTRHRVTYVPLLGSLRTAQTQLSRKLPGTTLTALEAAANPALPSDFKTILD
Compound,growth at 10 µM (HOP-62) [%],growth at 10 µM (SW-620) [%],growth at 10 µM (MCF7) [%],growth at 10 µM (MDA-MB-435) [%],growth at 10 µM (SK-OV-3) [%],growth at 10 µM (K562) [%],growth at 10 µM [1] [%],growth at 10 µM (SR) [%],growth at 10 µM (786-0) [%],growth at 10 µM (ACHN) [%],growth at 10 µM (CAKI-1) [%],growth at 10 µM (SK-MEL-5) [%],growth at 10 µM (HOP-92) [%],growth at 10 µM (NCI-H23) [%],growth at 10 µM (NCI-H322M) [%],growth at 10 µM (NCI-H460) [%],growth at 10 µM (KM12) [%],residual activity [2] [%]
CN(C)c1ccc(-c2nc3ccc4c(c3[nH]2)C(=O)c2ccccc2C4=O)cc1,102,103,67.4,106,202,96.1,78.4,118,109,96.2,108,93.8,89.9,93.8,94.8,101,98,21
O=C1c2ccccc2C(=O)c2c1ccc1nc(-c3ccccc3)[nH]c21,109,82.8,51.8,101,115,76,61.1,95.5,111,71.9,51.9,65.2,50.7,91.7,77.4,86.2,75.5,10
COc1cc(-c2nc3ccc4c(c3[nH]2)C(=O)c2ccccc2C4=O)ccc1O,116,102,57.5,103,113,95.5,81,73.9,109,100,134,88.1,120,103,107,90.1,113,8

# From ChEMBL document CHEMBL1152649, “Synthesis, cytotoxicity and human telomerase inhibition activities of a series of 1,2-heteroannelated anthraquinones and anthra[1,2-d]imidazole-6,11-dione homologues” (2009)
